In ChEMBL document CHEMBL1154352, “Toll-like receptor 7 selective synthetic oligoribonucleotide agonists: synthesis and structure-activity relationship studies” (J Med Chem, 2009):

What was measured:
Assay type in all cases: functional, cell-based
[1] = system: PBMC; assay: Immunomodulatory activity in human PBMC assessed as induction of MIP1alpha after 24 hrs
Procedure, shortened: (§1)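 Human PBMCs plated at 5 × 10^6 cells/mL; compounds dissolved in PBS added at various concentrations, 37 °C for 24 h. Supernatant cytokines/chemokines quantified with human Luminex multiplex kit.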

[2] = system: PBMC; assay: Immunomodulatory activity in human PBMC assessed as induction of IL12 after 24 hrs; procedure, shortened: as §1
[3] = system: PBMC; assay: Immunomodulatory activity in human PBMC assessed as induction of IP10 after 24 hrs; procedure, shortened: as §1
[4] = system: PBMC; assay: Immunomodulatory activity in human PBMC assessed as induction of IL1-beta after 24 hrs; procedure, shortened: as §1
[5] = system: PBMC; assay: Immunomodulatory activity in human PBMC assessed as induction of IL6 after 24 hrs; procedure, shortened: as §1

Measured: Activity

Nc1ccn([C@@H]2O[C@H](COP(=O)(S)O[C@H]3[C@@H](O)[C@H](n4cnc5c(N)ncnc54)O[C@@H]3COP(=O)(S)O[C@H]3[C@@H](O)[C@H](n4cnc5c(N)ncnc54)O[C@@H]3CO)[C@@H](OP(=O)(S)OC[C@H]3O[C@@H](n4ccc(=O)[nH]c4=O)[C@H](O)[C@@H]3OP(=O)(S)OC[C@H]3O[C@@H](n4ccc5c(=O)[nH]c(N)nc54)[C@H](O)[C@@H]3OP(=O)(S)OC[C@H]3O[C@@H](n4cnc5c(N)ncnc54)[C@H](O)[C@@H]3OP(=O)(S)OC[C@H]3O[C@@H](n4ccc(N)nc4=O)[C@H](O)[C@@H]3OP(=O)(S)OC[C@H]3O[C@@H](n4ccc5c(=O)[nH]c(N)nc54)[C@H](O)[C@@H]3OP(=O)(S)OC[C@H]3O[C@@H](n4ccc(N)nc4=O)[C@H](O)[C@@H]3OP(=O)(S)OC[C@H]3O[C@@H](n4ccc(=O)[nH]c4=O)[C@H](O)[C@@H]3OP(=O)(S)OC[C@H]3O[C@@H](n4ccc(=O)[nH]c4=O)[C@H](O)[C@@H]3OP(=O)(S)OCC(O)COP(=O)(S)O[C@H]3[C@@H](O)[C@H](n4ccc(=O)[nH]c4=O)O[C@@H]3COP(=O)(S)O[C@H]3[C@@H](O)[C@H](n4ccc(=O)[nH]c4=O)O[C@@H]3COP(=O)(S)O[C@H]3[C@@H](O)[C@H](n4ccc(N)nc4=O)O[C@@H]3COP(=O)(S)O[C@H]3[C@@H](O)[C@H](n4ccc5c(=O)[nH]c(N)nc54)O[C@@H]3COP(=O)(S)O[C@H]3[C@@H](O)[C@H](n4ccc(N)nc4=O)O[C@@H]3COP(=O)(S)O[C@H]3[C@@H](O)[C@H](n4cnc5c(N)ncnc54)O[C@@H]3COP(=O)(S)O[C@H]3[C@@H](O)[C@H](n4ccc5c(=O)[nH]c(N)nc54)O[C@@H]3COP(=O)(S)O[C@H]3[C@@H](O)[C@H](n4ccc(=O)[nH]c4=O)O[C@@H]3COP(=O)(S)O[C@H]3[C@@H](O)[C@H](n4ccc(N)nc4=O)O[C@@H]3COP(=O)(S)O[C@H]3[C@@H](O)[C@H](n4cnc5c(N)ncnc54)O[C@@H]3COP(=O)(S)O[C@H]3[C@@H](O)[C@H](n4cnc5c(N)ncnc54)O[C@@H]3CO)[C@H]2O)c(=O)n1 (stereo not given in full)
active: [1] Dose-dependent effect | [2] Dose-dependent effect | [3] Dose-dependent effect | [4] Dose-dependent effect | [5] Dose-dependent effect

Nc1ccn([C@@H]2O[C@H](COP(=O)(S)O[C@H]3[C@@H](O)[C@H](n4cnc5c(N)ncnc54)O[C@@H]3COP(=O)(S)O[C@H]3[C@@H](O)[C@H](n4ccc5c(=O)[nH]c(N)nc54)O[C@@H]3COP(=O)(S)O[C@H]3[C@@H](O)[C@H](n4ccc(=O)[nH]c4=O)O[C@@H]3COP(=O)(S)O[C@H]3[C@@H](O)[C@H](n4ccc5c(=O)[nH]c(N)nc54)O[C@@H]3COP(=O)(S)O[C@H]3[C@@H](O)[C@H](n4cnc5c(N)ncnc54)O[C@@H]3COP(=O)(S)O[C@H]3[C@@H](O)[C@H](n4cnc5c(N)ncnc54)O[C@@H]3CO)[C@@H](OP(=O)(S)OC[C@H]3O[C@@H](n4ccc5c(=O)[nH]c(N)nc54)[C@H](O)[C@@H]3OP(=O)(S)OC[C@H]3O[C@@H](n4ccc(N)nc4=O)[C@H](O)[C@@H]3OP(=O)(S)OC[C@H]3O[C@@H](n4ccc(=O)[nH]c4=O)[C@H](O)[C@@H]3OP(=O)(S)OC[C@H]3O[C@@H](n4ccc(=O)[nH]c4=O)[C@H](O)[C@@H]3OP(=O)(S)OCC(O)COP(=O)(S)O[C@H]3[C@@H](O)[C@H](n4ccc(=O)[nH]c4=O)O[C@@H]3COP(=O)(S)O[C@H]3[C@@H](O)[C@H](n4ccc(=O)[nH]c4=O)O[C@@H]3COP(=O)(S)O[C@H]3[C@@H](O)[C@H](n4ccc(N)nc4=O)O[C@@H]3COP(=O)(S)O[C@H]3[C@@H](O)[C@H](n4ccc5c(=O)[nH]c(N)nc54)O[C@@H]3COP(=O)(S)O[C@H]3[C@@H](O)[C@H](n4ccc(N)nc4=O)O[C@@H]3COP(=O)(S)O[C@H]3[C@@H](O)[C@H](n4cnc5c(N)ncnc54)O[C@@H]3COP(=O)(S)O[C@H]3[C@@H](O)[C@H](n4ccc5c(=O)[nH]c(N)nc54)O[C@@H]3COP(=O)(S)O[C@H]3[C@@H](O)[C@H](n4ccc(=O)[nH]c4=O)O[C@@H]3COP(=O)(S)O[C@H]3[C@@H](O)[C@H](n4ccc5c(=O)[nH]c(N)nc54)O[C@@H]3COP(=O)(S)O[C@H]3[C@@H](O)[C@H](n4cnc5c(N)ncnc54)O[C@@H]3COP(=O)(S)O[C@H]3[C@@H](O)[C@H](n4cnc5c(N)ncnc54)O[C@@H]3CO)[C@H]2O)c(=O)n1 (stereo not given in full)
active: [1] Dose-dependent effect | [2] Dose-dependent effect | [3] Dose-dependent effect | [4] Dose-dependent effect | [5] Dose-dependent effect

Nc1ccn([C@@H]2O[C@H](COP(=O)(S)O[C@H]3[C@@H](O)[C@H](n4cnc5c(N)ncnc54)O[C@@H]3COP(=O)(S)O[C@H]3[C@@H](O)[C@H](n4ccc5c(=O)[nH]c(N)nc54)O[C@@H]3COP(=O)(S)O[C@H]3[C@@H](O)[C@H](n4ccc(=O)[nH]c4=O)O[C@@H]3COP(=O)(S)O[C@H]3[C@@H](O)[C@H](n4ccc(=O)[nH]c4=O)O[C@@H]3COP(=O)(S)O[C@H]3[C@@H](O)[C@H](n4cnc5c(N)ncnc54)O[C@@H]3COP(=O)(S)O[C@H]3[C@@H](O)[C@H](n4cnc5c(N)ncnc54)O[C@@H]3CO)[C@@H](OP(=O)(S)OC[C@H]3O[C@@H](n4ccc5c(=O)[nH]c(N)nc54)[C@H](O)[C@@H]3OP(=O)(S)OC[C@H]3O[C@@H](n4ccc(N)nc4=O)[C@H](O)[C@@H]3OP(=O)(S)OC[C@H]3O[C@@H](n4ccc(=O)[nH]c4=O)[C@H](O)[C@@H]3OP(=O)(S)OC[C@H]3O[C@@H](n4ccc(=O)[nH]c4=O)[C@H](O)[C@@H]3OP(=O)(S)OCC(O)COP(=O)(S)O[C@H]3[C@@H](O)[C@H](n4ccc(=O)[nH]c4=O)O[C@@H]3COP(=O)(S)O[C@H]3[C@@H](O)[C@H](n4ccc(=O)[nH]c4=O)O[C@@H]3COP(=O)(S)O[C@H]3[C@@H](O)[C@H](n4ccc(N)nc4=O)O[C@@H]3COP(=O)(S)O[C@H]3[C@@H](O)[C@H](n4ccc5c(=O)[nH]c(N)nc54)O[C@@H]3COP(=O)(S)O[C@H]3[C@@H](O)[C@H](n4ccc(N)nc4=O)O[C@@H]3COP(=O)(S)O[C@H]3[C@@H](O)[C@H](n4cnc5c(N)ncnc54)O[C@@H]3COP(=O)(S)O[C@H]3[C@@H](O)[C@H](n4ccc5c(=O)[nH]c(N)nc54)O[C@@H]3COP(=O)(S)O[C@H]3[C@@H](O)[C@H](n4ccc(=O)[nH]c4=O)O[C@@H]3COP(=O)(S)O[C@H]3[C@@H](O)[C@H](n4ccc(=O)[nH]c4=O)O[C@@H]3COP(=O)(S)O[C@H]3[C@@H](O)[C@H](n4cnc5c(N)ncnc54)O[C@@H]3COP(=O)(S)O[C@H]3[C@@H](O)[C@H](n4cnc5c(N)ncnc54)O[C@@H]3CO)[C@H]2O)c(=O)n1 (stereo not given in full)
active: [1] Dose-dependent effect | [2] Dose-dependent effect | [3] Dose-dependent effect | [4] Dose-dependent effect | [5] Dose-dependent effect
